By inhibition is commonly meant the relative decrease from the control value, in per cent.

These results are taken from PubChem BioAssay AID1885 (Broad Institute, 2009).

Screen size: about 300,000 compounds; about 4,400 (1.5%) were called active.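 How the source made its calls: active means mean inhibition across valid replicates above about 55% (limit read from the data); inconclusive means mean below that limit but half or more replicates reach it; inactive means mean below it, under half of replicates reach it.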 Shown is part of a subset that was picked to be rich in actives.

The assay is described as follows: Trypanosoma cruzi replication blockers in host cells – luminescence, NIH3T3 host cells, primary screen (AID 1885).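 Further: signal also drops with host cell toxicity which is not excluded here; 0% = plate median of DMSO wells and 100% = zero luminescence signal; higher percent means less beta-gal luminescence so fewer parasites.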 As to conditions: T. cruzi beta-gal in NIH3T3, luminescence, 90 h; stronger effect = higher value; concentration not given here. In a few lines: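 Read-out: Parasite load inhibition, % | Test system: Mouse NIH/3T3 fibroblasts infected with β-gal-expressing T. cruzi Tulahuen C4 | Amount: 5,000 cells/well | Medium: DMEM, 2% fetal bovine serum | Signal: GalScreen β-gal luminescence, detergent lysis, 60 min | Timing: 3 h attach, ≥90 h co-culture | Also added: Tulahuen C4 trypomastigotes, 5000/well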
With `Cc1nc(/N=C(\N)NC(=O)NC2CCCCC2)nc2ccccc12`, the inhibition was 10.4% (inactive).
The result for `COc1cccc(OC)c1C(=O)Nc1sc2c(c1C(N)=O)CCCC2` reads 9.96% (inactive).
Regarding `O=C(Nc1ccc(F)c([N+](=O)[O-])c1)C1CC(=O)N(Cc2ccccc2)C1` (configuration not stated), the inhibition was 11.3% (inactive).
The result for `COC(=O)[C@]1(C)N[C@H](c2ccc(-c3ccc(Cl)c(Cl)c3)cc2)[C@@H]2C(=O)N(C)C(=O)[C@@H]21` reads -12.4% (inactive); that for `S=C(NCc1ccc(Cl)cc1)NC12CC3CC(CC(C3)C1)C2`, 57.1% (active).
The result for `Cc1c(NC(=O)CSc2nnnn2-c2ccc(C(=O)O)cc2)c(=O)n(-c2ccccc2)n1C` reads -12.6% (inactive); that for `CCN(CC)CCN(C(=O)c1ccc(N2C(=O)CCC2=O)cc1)c1nc2cc3c(cc2s1)OCO3`, 40.8% (inactive).
Under `Cc1nn(C)c(C)c1CN(C(=O)CCc1nnc(Cc2c[nH]c3ccccc23)o1)C(C)C` stands 9.23% (inactive); under `O=C(NNS(=O)(=O)c1ccc([N+](=O)[O-])cc1)C1CCCCC1`, -10.2% (inactive).
Take `Cn1c(=O)c(=O)n(C)c2cc(S(=O)(=O)NCCc3ccccc3)ccc21`: the inhibition was -8.33% (inactive).
The result for `COc1ccc2nc(N3CCN(C(=O)c4ccc([N+](=O)[O-])o4)CC3)sc2c1` reads 60.2% (active); that for `CCN(Cc1ccccc1)S(=O)(=O)c1cc2c3c(c1)CCN3C(=O)CC2`, -1.06% (inactive); that for `COc1ccc(CNC(=O)CNC(=O)c2sc3ccccc3c2Cl)cc1OC`, 13.1% (inactive).
Consider `CC(=O)c1ccc(S(=O)(=O)N2CCN(c3nc4c(C)c(C)ccc4cc3C#N)CC2)cc1`, for which the inhibition is 63.6% (active).
On to `COc1ccc(CNS(=O)(=O)c2cc3c4c(c2)CCN4C(=O)CC3)cc1`, for which the inhibition was -11.2% (inactive).
In the case of `CCc1ccc(S(=O)(=O)N/N=C\c2ccc([N+](=O)[O-])o2)cc1`, the inhibition was 19% (inactive).
Consider `CCN(CC)CCN(C(=O)c1cc(Cl)sc1Cl)c1nc2cc3c(cc2s1)OCO3`, for which the inhibition is 33.9% (inactive).
Under `O=C(O)c1ccn(COc2ccc(Br)cc2)n1` stands -13.4% (inactive); under `CCN(C(=O)COC(=O)C1CCN(S(=O)(=O)c2ccc(C)c(C)c2)CC1)C1CCS(=O)(=O)C1` (configuration not stated), -2.19% (inactive).
The result for `CCOC(=O)c1cnc(-c2ccccc2)nc1Oc1ccc(C)cc1` reads 7.98% (inactive).
With `Cc1cc(NC(=O)CCC2COc3ccccc3O2)no1` (configuration not stated), the inhibition was 1.39% (inactive).
The result for `Cc1ccccc1C(=O)NNC(=O)CN1C(=O)c2ccccc2C1=O` reads -15.4% (inactive); that for `O=C(Nc1ccccc1Cl)N1CCN(c2ccc3nncn3n2)CC1`, -2.95% (inactive); that for `Cc1csc(NC(=O)c2ccc(C)s2)n1`, -14.9% (inactive).
Under `CCOc1cc(NC(=O)Nc2ccccc2)c(OCC)cc1NC(=O)CC` stands -28.4% (inactive).
The result for `CCOc1cc(NC(=O)c2ccccc2C(=O)O)c(OCC)cc1NC(=O)c1ccccc1F` reads 60.5% (active); that for `COc1c(C(=O)N2CCCC2)ccc2ccccc12`, -11.3% (inactive); that for `CC(C)COC(=O)c1ccc(NC(=O)C2C3C=CC(C3)C2C(=O)O)cc1` (configuration not stated), 1.59% (inactive).
Consider `Cc1c(C)n(Cc2ccc(Cl)cc2)c2ccc(C(=O)NCCCN3CCOCC3)cc12`, for which the inhibition is 12.7% (inactive).
Under `COc1cc(CNCc2ccc3c(c2)OCO3)c([N+](=O)[O-])cc1OC` stands 9.09% (inactive).
The result for `CN1CCN(c2ccc(S(=O)(=O)N3CCCCC3)cc2NC(=O)Cc2ccccc2F)CC1` reads 45.1% (inactive); that for `COc1cc(Br)c(-c2sc(Nc3ccccc3)n[n+]2-c2ccccc2)cc1OC`, 0.144% (inactive).
